Columns and labels:
[1] = Lipophilicity was determined by reversed-phase HPLC; details: extrapolated to 100% water
[2] = Half-life at pH 7.4 in rat blood; assay type: ADME, organism-based
Summary of the method: (§1)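 Fresh rat whole blood, or rat brain homogenized to 10% (w/v) in pH 7.4 phosphate buffer (1/20 M), spiked from DMSO stock to 40 μM final and held at 37 °C. Timed samples were extracted three times with 8% DMSO in acetonitrile, centrifuged, filtered and analyzed by HPLC. Pseudo-first-order rate constants came from log peak height versus time. Values are means of two determinations.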

[3] = Half-life in phosphate buffer (0.05 M, mu = 0.15) at 30 degree Celsius with pH 7.43; assay type: ADME
Summary of the method: (§2)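 DMSO stock added to 10 mL phosphate buffer (0.05 M, μ = 0.15) at the stated pH. Timed samples were analyzed by HPLC, with UV detection at 360 nm for dihydro CDS forms and 260 nm for quaternary salts. Pseudo-first-order disappearance rate constants came from linear regression of log peak height versus time, and half-lives were derived from them.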

[4] = Half-life in phosphate buffer (0.05 M, mu = 0.15) at 30 degree Celsius with pH 7.73; assay type: ADME
Summary of the method: as §2

[5] = Half-life in phosphate buffer (0.05 M, mu = 0.15) at 30 degree Celsius with pH 6.07; assay type: ADME
Summary of the method: as §2

[6] = Half-life in phosphate buffer (0.05 M, mu = 0.15) at 30 degree Centigrade with pH 6.88; assay type: ADME
Summary of the method: as §2

[7] = Half-life at pH 7.4 in rat 10% brain homogenate; assay type: ADME
Summary of the method: as §1

[8] = Half-life in phosphate buffer (0.05 M, mu = 0.15) at 30 degree Celsius with pH 8.05; assay type: ADME
Summary of the method: as §2

[9] = Second-order oxidation rate constant determined using ferricyanide; assay type: ADME
Summary of the method: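 Chemical oxidation with ferricyanide was run under pseudo-first-order conditions, with Fe(CN)6^3- in large excess over the CDS and pH held constant. Pseudo-first-order rates were measured at several ferricyanide concentrations, and the second-order constant (M^-1 s^-1) was derived from them.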

[10] = Half-life in phosphate buffer (0.05 M, mu = 0.15) at 30 degree Celsius with pH 6.15; assay type: ADME
Summary of the method: as §2

[11] = Half-life in phosphate buffer (0.05 M, mu = 0.15) at 30 degree Celsius with pH 6.93; assay type: ADME
Summary of the method: as §2

[12] = Half-life in phosphate buffer (0.05 M, mu = 0.15) at 30 degree Celsius with pH 8.14; assay type: ADME
Summary of the method: as §2

[13] = Half-life in phosphate buffer (0.05 M, mu = 0.15) at 30 degree Celsius with pH 7.79; assay type: ADME
Summary of the method: as §2

[14] = Half-life in phosphate buffer (0.05 M, mu = 0.15) at 30 degree Celsius with pH 7.45; assay type: ADME
Summary of the method: as §2

Oryctolagus cuniculus [15] = species on record: Oryctolagus cuniculus; test: Half-life at pH 7.4 in rabbit blood; Compound insoluble; assay type: ADME, organism-based
Summary of the method: (§3)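 Freshly collected rabbit or human whole blood, spiked from DMSO stock to 40 μM final and kept at 37 °C. Timed samples were extracted three times with 8% DMSO in acetonitrile, centrifuged, filtered and analyzed by HPLC. Pseudo-first-order rate constants came from linear regression of log peak height versus time.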

Homo sapiens = species on record: Homo sapiens; test: Half-life at pH 7.4 in human blood; Compound insoluble; assay type: ADME, organism-based
Summary of the method: as §3

[16] = Half-life in phosphate buffer (0.05 M, mu = 0.15) at 30 degree Celsius and pH 7.45; assay type: ADME
Summary of the method: as §2

[17] = Half-life at pH 7.4 in rabbit blood; assay type: ADME, organism-based, Oryctolagus cuniculus
Summary of the method: as §3

[18] = Half-life at pH 7.4 in human blood; assay type: ADME, organism-based
Summary of the method: as §3

[19] = Half-life in phosphate buffer (0.05 M, mu = 0.15) at 30 degree Celsius and pH 6.93; assay type: ADME
Summary of the method: as §2

[20] = Half-life in phosphate buffer (0.05 M, mu = 0.15) at 30 degree Celsius and pH 6.15; assay type: ADME
Summary of the method: as §2

[21] = (§4) Concentration of compound after 5 minutes in rabbit blood; assay type: ADME, organism-based, Oryctolagus cuniculus
[22] = Concentration of compound after 10 minutes in rabbit blood; assay type: ADME, organism-based, Oryctolagus cuniculus
Rattus norvegicus [23] = species on record: Rattus norvegicus; test: Concentration of compound after 3 minutes in rat blood; assay type: functional, organism-based
Oryctolagus cuniculus [24] = species on record: Oryctolagus cuniculus; test: as §4; assay type: functional, organism-based
Summary of the method: (§5)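 Oxacillin at 20 mg/kg, or an equimolar dose of its CDS, given i.v. to male Sprague-Dawley rats (tail vein) or male New Zealand albino rabbits (ear vein). Vehicle was water/ethanol/propylene glycol at 20 mg/mL. Samples were rat trunk blood after decapitation or rabbit ear-vein blood, with brain removed and frozen. Oxacillin was assayed by B. subtilis ATCC 6633 paper-disk diffusion and by HPLC. Values are means of two determinations.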

Rattus norvegicus [25] = species on record: Rattus norvegicus; test: Concentration of compound after 3 minutes in rat brain; assay type: functional, organism-based
Summary of the method: as §5

Oryctolagus cuniculus [26] = species on record: Oryctolagus cuniculus; test: Concentration of compound after 10 min in rabbit brain; assay type: functional, organism-based
Summary of the method: as §5

Oryctolagus cuniculus [27] = species on record: Oryctolagus cuniculus; test: Concentration of compound after 5 minutes in rabbit brain; assay type: functional, organism-based
Summary of the method: as §5

Oryctolagus cuniculus [28] = species on record: Oryctolagus cuniculus; test: Concentration of compound after 10 min in rabbit blood; assay type: functional, organism-based
Summary of the method: as §5

| SMILES | half-life [3] | half-life [4] | half-life [5] | half-life [6] | Log k [1] | half-life [2] | half-life [7] | ko [9] | half-life [12] | half-life [13] | other results |
| --- | --- | --- | --- | --- | --- | --- | --- | --- | --- | --- | --- |
| Cc1onc(-c2ccccc2Cl)c1C(=O)NC1C(=O)N2C1SC(C)(C)[C@@H]2C(=O)[O-].[Na+] (some centres not stated) |  |  |  |  | 2.097 |  |  |  |  |  |  |
| Cc1onc(-c2c(Cl)cccc2Cl)c1C(=O)NC1C(=O)N2C1SC(C)(C)[C@@H]2C(=O)[O-].[Na+] (some centres not stated) |  |  |  |  | 2.435 |  |  |  |  |  |  |
| COc1cccc(OC)c1C(=O)N[C@@H]1C(=O)N2[C@@H]1SC(C)(C)[C@@H]2C(=O)[O-].[Na+] |  |  |  |  | 0.658 |  |  |  |  |  |  |
| Cc1onc(-c2ccccc2Cl)c1C(=O)NC1C(=O)N2C1SC(C)(C)[C@@H]2C(=O)OCOC(=O)C1=CN(C)C=CC1 (some centres not stated) |  |  |  |  | 3.06 | 3.8 min | 10 min | 0.36 M⁻¹ s⁻¹ | 165 min | 305 min | half-life [10]: 350 min; half-life [11]: 506 min; half-life [14]: 377 min |
| COc1cccc(OC)c1C(=O)NC1C(=O)N2C1SC(C)(C)[C@@H]2C(=O)OCOC(=O)C1=CN(C)C=CC1 (some centres not stated) |  |  |  |  | 2.28 | 0.2 min | 8 min | 0.701 M⁻¹ s⁻¹ | 55.7 min | 103 min | half-life [16]: 134 min; half-life [17]: 10.7 min; half-life [18]: 116 min; half-life [19]: 238 min; half-life [20]: 130 min |
| Cc1onc(-c2c(Cl)cccc2Cl)c1C(=O)NC1C(=O)N2C1SC(C)(C)[C@@H]2C(=O)OCOC(=O)C1=CN(C)C=CC1 (some centres not stated) |  |  |  |  | 3.41 | 4.1 min | 12.6 min | 0.23 M⁻¹ s⁻¹ | 598 min | 932 min | half-life [10]: 464 min; half-life [11]: 1010 min; half-life [14]: 1030 min |
| Cc1onc(-c2ccccc2)c1C(=O)N[C@@H]1C(=O)N2[C@@H]1SC(C)(C)[C@@H]2C(=O)[O-].[Na+] |  |  |  |  | 1.868 |  |  |  |  |  | concentration at 5 min [21]: 15300 ng/mL; concentration at 10 min [22]: 9100 ng/mL; Concentration (Rattus norvegicus [23]): 41.1 µg/mL |
| Cc1onc(-c2ccccc2)c1C(=O)NC1C(=O)N2C1SC(C)(C)[C@@H]2C(=O)OCOC(=O)C1=CN(C)C=CC1 (some centres not stated) |  |  |  |  | 2.82 | 1.1 min | 5.4 min | 0.48 M⁻¹ s⁻¹ | 100 min | 172 min | Concentration (Oryctolagus cuniculus [24]): 4.6 µg/mL; half-life [17]: 23.7 min; half-life [18]: 7.5 min; Concentration (Rattus norvegicus [25]): 2.1 µg/mL; half-life [10]: 249 min; Concentration (Rattus norvegicus [23]): 26.2 µg/mL; half-life [11]: 277 min; Concentration (Oryctolagus cuniculus [26]): 0.3 µg/mL; half-life [14]: 196 min; Concentration (Oryctolagus cuniculus [27]): 0.3 µg/mL; Concentration (Oryctolagus cuniculus [28]): 2.2 µg/mL |

Second part, led by results:

| half-life [3] | half-life [4] | half-life [5] | half-life [6] | SMILES | Log k [1] | half-life [2] | half-life [7] | ko [9] | half-life [12] | half-life [13] | other results |
| --- | --- | --- | --- | --- | --- | --- | --- | --- | --- | --- | --- |
| 3.5 min | 2.1 min | 56 min | 11.3 min | Cc1onc(-c2ccccc2Cl)c1C(=O)NC1C(=O)N2C1SC(C)(C)[C@@H]2C(=O)OCOC(=O)c1ccc[n+](C)c1.[I-] (some centres not stated) |  | 0.6 min | 1.1 min |  |  |  | half-life [8]: 1 min |
| 3.4 min | 1.9 min | 49 min | 10.3 min | Cc1onc(-c2ccccc2)c1C(=O)NC1C(=O)N2C1SC(C)(C)[C@@H]2C(=O)OCOC(=O)c1ccc[n+](C)c1.[I-] (some centres not stated) |  | 0.7 min | 1.2 min |  |  |  | half-life [8]: 1.1 min |
| 3.6 min | 2 min | 58.6 min | 12 min | COc1cccc(OC)c1C(=O)NC1C(=O)N2C1SC(C)(C)[C@@H]2C(=O)OCOC(=O)c1ccc[n+](C)c1.[I-] (some centres not stated) |  | 1 min | 1.1 min |  |  |  | T1/2 (Oryctolagus cuniculus [15]): Insoluble; T1/2 (Homo sapiens): Insoluble; half-life [8]: 1 min |
| 3.9 min | 2.9 min | 44.4 min | 14.7 min | Cc1onc(-c2c(Cl)cccc2Cl)c1C(=O)NC1C(=O)N2C1SC(C)(C)[C@@H]2C(=O)OCOC(=O)c1ccc[n+](C)c1.[I-] (some centres not stated) |  | 0.7 min | 1 min |  |  |  |  |
